These results are taken from ChEMBL document CHEMBL1773039, “Structure-Activity Study of Dihydrocinnamic Acids and Discovery of the Potent FFA1 (GPR40) Agonist TUG-469” (ACS Med Chem Lett, 2010).

Calls of active or inactive are those of the source. The calls are words filed in the database; no cut-off is given here. Bounds are passed on as bounds.

Data set [1] addresses T1, Free fatty acid receptor 1 (Homo sapiens, UniProt O14842). The experiment in a line: Agonist activity at human FFA1 transfected in 1321N1 cells assessed as calcium mobilization by microplate assay. The format is functional, cell-based. The gist of the method: (§1)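 Calcium mobilization in hFFA1-expressing cells was measured as full concentration-response curves and reported as pEC50. Efficacy is % of the response to 10 μM of the reference agonist.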

In data set [2] the target is T1, Free fatty acid receptor 1. The data set can be described thus: Agonist activity at human FFA1 transfected in 1321N1 cells assessed as calcium mobilization by microplate assay relative to 10 uM TUG-20. In kind it is functional, cell-based. The gist of the method: as §1
In data set [3] the target is T2, Peroxisome proliferator-activated receptor gamma (Homo sapiens) (UniProt P37231).
T2 sequence (whole entry): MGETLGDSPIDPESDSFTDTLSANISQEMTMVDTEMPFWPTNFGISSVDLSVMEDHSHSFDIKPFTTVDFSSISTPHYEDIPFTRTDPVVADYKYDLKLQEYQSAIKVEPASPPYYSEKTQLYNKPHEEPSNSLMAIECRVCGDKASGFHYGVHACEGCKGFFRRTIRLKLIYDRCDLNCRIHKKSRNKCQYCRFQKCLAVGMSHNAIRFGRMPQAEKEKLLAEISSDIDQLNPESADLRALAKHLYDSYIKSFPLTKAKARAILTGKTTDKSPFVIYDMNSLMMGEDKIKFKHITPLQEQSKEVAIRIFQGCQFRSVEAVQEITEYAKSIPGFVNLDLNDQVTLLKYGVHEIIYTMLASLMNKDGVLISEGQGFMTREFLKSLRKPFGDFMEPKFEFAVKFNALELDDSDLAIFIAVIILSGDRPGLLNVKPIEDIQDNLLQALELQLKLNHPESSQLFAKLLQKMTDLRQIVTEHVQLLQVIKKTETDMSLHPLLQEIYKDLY
The data set can be described thus: Transactivation of human PPARgamma ligand binding domain transfected in mouse embryo fibroblasts at 100 uM after 18 hrs analyzed by photinus and renilla luciferase activity by luminometry relative to 1 uM rosiglitazone.

The target of data set [4] is T2, Peroxisome proliferator-activated receptor gamma (Homo sapiens). The experiment in a line: Transactivation of human PPARgamma ligand binding domain transfected in mouse embryo fibroblasts assessed as renilla luciferase activity at 1 uM after 18 hrs by luminometry relative to 1 uM rosiglitazone.
For data set [5], the species on record is Homo sapiens. The experiment in a line: Selectivity for human FFA1 over human PPARgamma.
Data set [6] deals with T1, Free fatty acid receptor 1. The experiment in a line: Agonist activity at human FFA1 transfected in 1321N1 cells assessed as calcium mobilization by microplate assay in presence of 0.05 % bovine serum albumin. In kind it is functional, cell-based. The gist of the method: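 Calcium-response assay at hFFA1, with 0.05% BSA added to the assay because the compound dissolves poorly.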

In data set [7] the target is T1, Free fatty acid receptor 1. The experiment in a line: Agonist activity at human FFA1 transfected in 1321N1 cells assessed as calcium mobilization by microplate assay in presence of 0.5 % bovine serum albumin. In kind it is functional, cell-based.
Data set [8] addresses T1, Free fatty acid receptor 1. The data set can be described thus: Agonist activity at human FFA1 transfected in 1321N1 cells under serum-free condition after 1 hr by dose response curve/dynamic mass redistribution optical biosensor assay. In kind it is functional, cell-based. The gist of the method:
(§2)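 hFFA1-transfected 1321N1 cells were exposed to a range of agonist concentrations. Label-free dynamic mass redistribution was tracked over time as the resonant wavelength shift (pm), a read-out of receptor activation. pEC50 was taken from concentration-response curves of this signal.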

The target of data set [9] is Free fatty acid receptor 2 (Homo sapiens) (UniProt O15552). The data set can be described thus: Agonist activity at human GPR43 in HEK293 cells.
Free fatty acid receptor 2 (Homo sapiens), sequence (O15552 whole entry, looked up): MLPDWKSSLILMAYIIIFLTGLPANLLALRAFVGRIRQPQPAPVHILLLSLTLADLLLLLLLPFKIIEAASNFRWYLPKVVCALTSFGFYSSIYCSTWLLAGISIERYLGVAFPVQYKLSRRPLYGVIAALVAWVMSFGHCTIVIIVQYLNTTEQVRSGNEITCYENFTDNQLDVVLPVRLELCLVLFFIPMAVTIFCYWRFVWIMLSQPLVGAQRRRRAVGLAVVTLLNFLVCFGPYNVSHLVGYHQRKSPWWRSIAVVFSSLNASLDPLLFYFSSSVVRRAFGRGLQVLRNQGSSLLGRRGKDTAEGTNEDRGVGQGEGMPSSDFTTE
Data set [10] deals with Free fatty acid receptor 3 (Homo sapiens) (UniProt O14843). The data set can be described thus: Agonist activity at human GPR41 in HEK293 cells.
Free fatty acid receptor 3 (Homo sapiens), sequence (O14843 whole entry, looked up): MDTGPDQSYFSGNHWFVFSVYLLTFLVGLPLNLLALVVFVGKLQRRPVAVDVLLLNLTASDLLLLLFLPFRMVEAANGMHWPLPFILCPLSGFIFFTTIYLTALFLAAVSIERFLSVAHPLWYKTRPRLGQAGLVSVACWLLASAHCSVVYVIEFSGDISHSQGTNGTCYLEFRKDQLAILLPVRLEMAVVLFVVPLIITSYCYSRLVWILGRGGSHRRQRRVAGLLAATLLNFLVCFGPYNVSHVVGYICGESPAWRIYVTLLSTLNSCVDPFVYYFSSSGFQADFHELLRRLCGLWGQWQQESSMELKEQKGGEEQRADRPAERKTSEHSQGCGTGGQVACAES
The target in data set [11] is T1, Free fatty acid receptor 1. The experiment in a line: Agonist activity at human FFA1 transfected in 1321N1 cells under serum-free condition up to 1 hr by dynamic mass redistribution optical biosensor assay. In kind it is functional, cell-based. The gist of the method:
as §2

Data set [12] is described as follows: Induction of 12 mM glucose-stimulated insulin secretion in rat INS-1E cells at 10 uM after 1 hr by radioimmunoassay. The format is functional.
Data set [13] concerns INS-1E. The data set can be described thus: Induction of 2.8 mM glucose-stimulated insulin secretion in rat INS-1E cells at 10 uM after 1 hr by radioimmunoassay. The format is functional, cell-based.
Data set [14] concerns the target T1, Free fatty acid receptor 1. The data set can be described thus: Agonist activity at human FFA1 transfected in 1321N1 cells assessed as calcium mobilization by microplate assay relative to linoleic acid. In kind it is functional, cell-based.
For data set [15], the target named is T2, Peroxisome proliferator-activated receptor gamma (Homo sapiens). The experiment in a line: Transactivation of human PPARgamma ligand binding domain transfected in mouse embryo fibroblasts assessed as renilla luciferase activity at 10 uM by luminometry relative to 1 uM rosiglitazone.
Data set [16] can be described thus: Cytotoxicity in mouse embryo fibroblasts at 100 uM. The format is cell-based. The note with it: fibroblast.

T1 sequence (O14842 whole entry): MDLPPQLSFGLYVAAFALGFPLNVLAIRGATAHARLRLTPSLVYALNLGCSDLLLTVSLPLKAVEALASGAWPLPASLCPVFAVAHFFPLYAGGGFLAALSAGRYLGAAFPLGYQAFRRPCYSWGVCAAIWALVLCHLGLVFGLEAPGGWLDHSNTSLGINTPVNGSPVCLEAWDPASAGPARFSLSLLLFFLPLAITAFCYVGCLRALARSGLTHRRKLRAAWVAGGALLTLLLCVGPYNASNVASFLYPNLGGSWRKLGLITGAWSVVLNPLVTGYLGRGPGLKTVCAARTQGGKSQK

On to `Cc1ccccc1-c1cccc(COc2ccc(CCC(=O)O)cc2)c1`, for which the EC50 in data set [1] was 50.1 nM; in [6], 81.3 nM; in data set [7] it was 562 nM; in data set [8], 263 nM. Besides, the Efficacy in data set [2] was determined as 112%. The compound further gave an Activity in data set [3] of 37%. Moreover, the result in data set [4], in data set [9] and in data set [10] was inactive. The fold change (FC) in [5] is > 100.

For the compound `Cc1ccccc1-c1cccc(CNc2ccc(CCC(=O)O)cc2)c1`, the outcome in data set [11] was Active. In addition, the Efficacy in data set [2] was determined as 114%. In addition, the figures for the Activity in data set [3] and in [12] were 86% and 55%, respectively. In addition, the result in [4], in [13], in data set [9] and in data set [10] was inactive. Besides, the fold change (FC) in data set [5] is > 100.

As to `O=C(O)CCc1ccc(OCc2ccccc2)cc1` [BENZYLOXYPHENYLPROPANOIC ACID], the values for the EC50 in data set [1] and in data set [8] were 457 nM and 832 nM, respectively. In addition, the values for the Activity in data set [3] and in [14] were 7% and 123%, respectively. The outcome in [4], in data set [9] and in data set [10] was inactive.

Take `O=C(O)CCc1ccc(NCc2ccccc2-c2ccccc2)cc1`: the EC50 in data set [1] was 1070 nM. The Efficacy in [2] turned out to be 97%. Further, the result in data set [4], in [9] and in data set [10] was inactive. The fold change (FC) in data set [5] was > 100. Besides, the values for the Activity in [15] and in data set [16] were 15% and “Toxic”, respectively.

For `O=C(O)CCc1ccc(NCc2cccc(Oc3ccccc3)c2)cc1` [GW9508], the EC50 in [1] was 28.8 nM; in data set [8], 87.1 nM. Moreover, the Efficacy in data set [2] worked out at 103%. The compound further gave an Activity in data set [3] of 54%.

For the compound `O=C(O)CCc1ccc(OCc2ccc(Oc3ccccc3)cc2)cc1`, the EC50 in data set [1] is 204 nM. Further, the Efficacy in data set [2] was 98%. The compound also yielded an Activity in [3] of 23%. For the same compound, the outcome in [4], in [9] and in data set [10] was inactive. Also, in [5], the fold change (FC) was > 100.

Consider `O=C(O)CCc1ccc(OCc2ccc(-c3ccccc3)cc2)cc1`, for which the EC50 in [1] is 912 nM. Besides, the Efficacy in data set [2] was 97%. Moreover, the result in [3], in [4], in [9] and in [10] was inactive. The fold change (FC) in data set [5] was > 100.
